# Results: publication PMC6982609 (Nature chemical biology, 2019)
# What was measured:
# TNBC cells = test: Growth inhibition of TNBC cells by EZH2 inhibitors; format: cell-based
# MDA-MB-231 cells = test: Live-cell imaging proliferation/cell death assay with ER-stress inducer; format: cell-based
# Summary of the method: (§1)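 Cells (1 to 3 × 10^3 per well) were seeded in 96-well plates in duplicate and dosed at the indicated concentrations. Plates were imaged in an IncuCyte live-cell system inside a 37 °C, 5% CO2 incubator. Confluence was derived from phase-contrast images. For cell death, medium contained 1.5 μM DRAQ7, and red-fluorescent dead-cell counts were recorded by automated fluorescence microscopy.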
# MDA-MB-468 cells = test: as above; format: cell-based
# Summary of the method: as §1
# EZH2 = conditions: read-out: IC50 for EZH2; cited from earlier work
compound,measurement,setting,value
CC[C@H](C)n1cc(C)c2c(C(=O)NCc3c(C)cc(C)[nH]c3=O)cc(-c3ccc(N4CCNCC4)nc3)cc21 [GSK126],growth inhibition and apoptosis induction in TNBC cells,TNBC cells,failed to inhibit growth
"COc1cc(C)[nH]c(=O)c1CNC(=O)c1c(C)n([C@H](C)C2CCN(CC(F)(F)F)CC2)c2ccccc12 [CPI-1205, (R)-N-((4-methoxy-6-methyl-2-oxo-1,2-dihydropyridin-3-yl)methyl)-2-methyl-1-(1-(1-(2,2,2-trifluoroethyl)piperidin-4-yl)ethyl)-1H-indole-3-carboxamide]",growth inhibition and apoptosis induction in TNBC cells,TNBC cells,failed to inhibit growth
tunicamycin,induction of cell death,MDA-MB-231 cells,not in MDA-MB-231 cells
same,induction of cell death,MDA-MB-468 cells,effectively induced cell death
CCCc1cc(C)[nH]c(=O)c1CNC(=O)c1cc(-c2ccc(N3CCN(C(=O)CCOCCOCCOCCOCCOCCOCCOCCOCCOCCOCCOCCOCCNC(=O)CCCC[C@@H]4SC[C@@H]5NC(=O)N[C@@H]54)CC3)nc2)cc2c1cnn2C(C)C [UNC2399],IC50,EZH2,17 nM
